Test results as given in PMC6541390 (Biochemistry, 2010).
Several values for one entry are separate records, joined by “and”; a condition that tells them apart may be missing. Equal values may be shown once. Read-outs that look alike come from different tables or passages of the source.

Legend:
[1] = molecular target: T1, Escherichia coli biotin synthase (BS) (Escherichia coli, UniProt P12996); experiment: Screen for BS inhibition by products and product-related compounds; assay type: biochemical; conditions: for inhibition of BS in the screen: inhibitor 500 μM alone, AdoMet 100 μM, BS 25 μM, 30 min, 37 °C
T1 sequence (P12996 whole entry): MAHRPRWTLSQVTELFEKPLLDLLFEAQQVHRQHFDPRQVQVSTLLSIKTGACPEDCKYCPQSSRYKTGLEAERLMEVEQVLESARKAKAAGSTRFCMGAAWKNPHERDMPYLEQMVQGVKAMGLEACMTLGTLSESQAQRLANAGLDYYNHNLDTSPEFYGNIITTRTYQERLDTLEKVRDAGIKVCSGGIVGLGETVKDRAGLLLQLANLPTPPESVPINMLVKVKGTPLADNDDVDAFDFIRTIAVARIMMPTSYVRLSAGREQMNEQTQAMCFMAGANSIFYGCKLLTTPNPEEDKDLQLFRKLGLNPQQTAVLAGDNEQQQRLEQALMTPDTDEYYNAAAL
Procedure, shortened: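 Anaerobic: BS (25 μM) in 50 mM Tris-HCl, 100 mM KCl, 5 mM DTT, pH 8.0, reconstituted 5 min with Na2S and FeCl3 (200 μM each). Flavodoxin 25 μM, its NADP+ reductase 4 μM, NADPH 1 mM and DTB 50 μM added for 5 min, then AdoMet 100 μM and candidate (500 μM). 30 min, 37 °C; biotin, dAH, MDTB by HPLC; duplicates averaged, normalised to no-inhibitor sample.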

[2] = molecular target: T1, Escherichia coli biotin synthase (BS); assay type: biochemical; conditions: for Ki: BS 25 μM, 30 min, 37 °C
DNA methyltransferases = conditions: binding cooperatively with DNA; cited from earlier work
[3] = molecular target: T1, Escherichia coli biotin synthase (BS); experiment: Equilibrium UV/visible titration of AdoHcy binding to reconstituted BS
[4] = molecular target: T1, Escherichia coli biotin synthase (BS); experiment: Titration of BS active sites with AdoHcy in the activity assay; assay type: biochemical; conditions: extrapolation of the initial linear part of the inhibition curve
[5] = molecular target: T1, Escherichia coli biotin synthase (BS); experiment: Effect of MTA nucleosidase on BS activity in the presence of inhibitors; assay type: biochemical
[6] = molecular target: T2, E. coli MTAN (5′-methylthioadenosine/S-adenosyl-L-homocysteine nucleosidase) (Escherichia coli, UniProt P0AF12); conditions: identical assay conditions; ref Lee et al. (32); cited from earlier work
T2 sequence (P0AF12 whole entry): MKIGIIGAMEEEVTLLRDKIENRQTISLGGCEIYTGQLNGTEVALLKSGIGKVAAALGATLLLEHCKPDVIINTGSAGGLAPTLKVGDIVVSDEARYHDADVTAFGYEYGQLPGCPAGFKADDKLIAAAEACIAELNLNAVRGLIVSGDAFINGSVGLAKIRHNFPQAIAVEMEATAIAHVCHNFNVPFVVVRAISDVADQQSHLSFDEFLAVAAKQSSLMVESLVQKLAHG

[7] = tested on: E. coli cytosine 5-methyltransferase; conditions: cited from earlier work
[8] = molecular target: rat catechol O-methyltransferase; conditions: cited from earlier work
PFL activase = PFL activase (Escherichia coli, UniProt P0A9N4); conditions: at 100 μM AdoMet; cited from earlier work
PFL activase, sequence (P0A9N4 2-246): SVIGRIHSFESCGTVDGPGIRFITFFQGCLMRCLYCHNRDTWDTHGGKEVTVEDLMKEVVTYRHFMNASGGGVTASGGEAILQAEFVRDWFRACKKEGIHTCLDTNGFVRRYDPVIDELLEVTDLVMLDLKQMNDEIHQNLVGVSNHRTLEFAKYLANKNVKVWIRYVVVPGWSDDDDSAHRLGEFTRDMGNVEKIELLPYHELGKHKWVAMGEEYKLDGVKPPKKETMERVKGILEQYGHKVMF

[9] = molecular target: T2, E. coli MTAN (5′-methylthioadenosine/S-adenosyl-L-homocysteine nucleosidase); experiment: MTA/AdoHcy nucleosidase activity assay; assay type: biochemical
BS = conditions: 30 μM dAH, 90 min assay; cited from earlier work
E. coli BS = E. coli BS (Escherichia coli, UniProt P12996); conditions: high AdoMet concentration, 3 h at 37 °C; cited from earlier work
E. coli BS, sequence (P12996 whole entry): as the sequence (P12996 whole entry) above

[10] = molecular target: T1, Escherichia coli biotin synthase (BS); experiment: BS activity at varying AdoMet concentration, commercial versus pure AdoMet; assay type: biochemical; conditions: enzymatically synthesized AdoMet, Michaelis-Menten fit; BS 25 μM
[11] = molecular target: T1, Escherichia coli biotin synthase (BS); conditions: read-out: Kd AdoMet; cited from earlier work
[12] = cited from earlier work
[13] = Ki, inhibitor alone, competitive with AdoMet

In the case of N=C1N[C@H]2[C@H](CS[C@H]2CCCCC(=O)O)N1 [iminobiotin], the “inhibition of BS in the screen” value [1] is reported as “neither biotin nor iminobiotin, the guanido analogue of biotin, is a significant inhibitor”.

For Nc1ncnc2c1ncn2[C@@H]1O[C@H](C[C@@H](N)CC[C@H](N)C(=O)O)[C@@H](O)[C@H]1O [sinefungin], the Ki [2, 13] was 40 to 140 µM and 75 µM, the “inhibition of BS in the screen” value [1] was “inhibitor with a decrease in activity comparable to that observed for dAH” and the “level of MDTB intermediate relative to control” value ([1]; inhibitor 500 μM, 30 min assay) was “less MDTB than the control sample”. The Ki (DNA methyltransferases) was about 0.01 µM.

For CSCC[C@H](N)C(=O)O [methionine], the Ki [2, 13] was 100 µM and the “inhibition of BS in the screen” value [1] was “inhibitors”.

With Nc1ncnc2c1ncn2[C@@H]1O[C@H](CSCC[C@H](N)C(=O)O)[C@@H](O)[C@H]1O [AdoHcy, S-adenosyl-L-homocysteine] the Ki ([2]; Ki AdoHcy, fit to eq 1 with a, b, c = 1 and d = 0, AdoMet 100-500 μM) was ≤ 0.65 µM and 0.4 to 1.2 µM and < 0.65 µM and 0.65 µM, the “inhibition of BS in the screen” value [1] was “no detectable biotin produced” and the “level of MDTB intermediate relative to control” value ([1]; inhibitor 500 μM, 30 min assay) was “less MDTB than the control sample”. For the same compound, the Kd [3] was 0.54 ± 0.15 µM, the “AdoHcy binding sites per BS dimer” value ([3]; equilibrium titration, BS 50 μM) was 1.5 sites per dimer and the koff ([3]; read-out: koff, inhibitor dissociation) was at least 10 s⁻¹. The “AdoHcy equivalents (sites) per BS dimer for complete inhibition” value [4] was 0.85 equiv per dimer, the “BS activity on addition of MTAN” value ([5]; MTAN 200 nM) was “only partially restored” and the “decrease of BS activity” value ([5]; inhibitor 50 μM (each), without MTAN, BS 25 μM, 37 °C) was ~ 95%. The kcat [6] was 2.6 s⁻¹, the Ki [7] was 14 µM and the Ki [8] was 50 µM. For the same compound, the IC50 (PFL activase) was about 20 µM.

With C[S+](CC[C@H](N)C(=O)[O-])C[C@H]1O[C@@H](n2cnc3c(N)ncnc32)[C@H](O)[C@@H]1O (stereo partly drawn) [(R,S)-AdoMet] the “decrease of biotin production” value ([1]; heat-racemized AdoMet, 55 μM (R,S)-AdoMet and 100 μM (S,S)-AdoMet) was about 15%.

For NC(CCS)C(=O)O (centres unmarked) [Homocysteine], the “inhibition of BS in the screen” value [1] was “not an inhibitor”.

In the case of C[C@H]1O[C@@H](n2cnc3c(N)ncnc32)[C@H](O)[C@@H]1O [dAH, 5′-deoxyadenosine], the Ki [2, 13] is reported as 20 µM, the “enhancement of dAH inhibition by cooperative binding with methionine” value ([2]; excess methionine) is reported as 3 fold and the “inhibition of BS in the screen” value [1] is reported as “inhibitors”. For the same compound, the “concentration of MDTB intermediate relative to the control sample” value ([1]; inhibitor 500 μM, 30 min assay) was 3–4 times, the “turnover rate (kcat) faster than with AdoHcy” value [9] was 2 fold and the “turnover rate (kcat) faster than with MTA” value [9] was 1.7 fold. The “weaker affinity (Km) for MTA nucleosidase as compared to MTA” value [9] was 5.8 fold, the kcat ([9]; MTAN 12 nM, 50 mM sodium phosphate pH 7.5) was 5.1 s⁻¹ and the “inhibition of biotin production” value (BS) was ~ 90%. For the same compound, the IC50 (E. coli BS) was about 400 µM.

With O=C(O)CCCC[C@@H]1SC[C@@H]2NC(=O)N[C@@H]21 [biotin] the “inhibition of BS in the screen” value [1] was “neither biotin nor iminobiotin, the guanido analogue of biotin, is a significant inhibitor”.

In the case of C[S+](CC[C@H](N)C(=O)[O-])C[C@H]1O[C@@H](n2cnc3c(N)ncnc32)[C@H](O)[C@@H]1O (stereo partly drawn) [AdoMet, S-adenosyl-L-methionine], the Vmax [10] is listed as 0.52 µM/min, the Kd [11] is listed as 2.3 µM and the “t½ of spontaneous racemization at the sulfonium center” value ([12]; 37 °C) is listed as 107 h. For the same compound, the “t½ of spontaneous degradation to MTA” value ([12]; physiological conditions) was 42 h.

For 5′-methylthioadenosine [MTA], the “inhibition of BS in the screen” value [1] was “not an inhibitor”.
